Measured values collected from several papers.
Protocols differ between the studies behind these lines.
SLC22A11: Solute carrier family 22 member 11 (SLC22A11, Homo sapiens, UniProt Q9NSA0)
GIPR: Gastric inhibitory polypeptide receptor (GIPR, Homo sapiens, UniProt P48546)

| SMILES | target | test | setting | endpoint | result |
| --- | --- | --- | --- | --- | --- |
| Cn1c(=O)c2[nH]cnc2n(C)c1=O | SLC22A11 | transporter uptake, inhibitor | 25 µM | inhibition | 81.6% |
| CC(C)CC(=O)OC[C@H]1O[C@@](C#N)(c2ccc3c(N)ncnn23)[C@H](O)[C@@H]1O | Alpha-2A adrenergic receptor (ADRA2A, Homo sapiens, UniProt P08913) | cell-free assay | 20 µM | inhibition | 6% |
| CN1CCC[C@H]1c1cccnc1 | Delta-type opioid receptor (OPRD1, Homo sapiens, UniProt P41143) | ligand displacement | 50 µM | inhibition | -7.8% |
| [2H]c1c([2H])c([C@]2([2H])CCCN2C(=O)C(C)(C)Oc2ccc3cn[nH]c3c2)c([2H])c([2H])c1C([2H])([2H])[2H] | Receptor tyrosine-protein kinase erbB-2 (ERBB2, Homo sapiens, UniProt P04626) | binding, competition with immobilised ligand | 1 µM | remaining binding | 83% |
| CC[C@H](C)[C@H](NC(=O)[C@H](CO)NC(=O)[C@H](Cc1ccc(O)cc1)NC(=O)[C@H](CC(=O)O)NC(=O)[C@H](CO)NC(=O)[C@@H](NC(=O)[C@H](Cc1ccccc1)NC(=O)[C@@H](NC(=O)CNC(=O)[C@H](CCC(=O)O)NC(=O)[C@@H](C)NC(=O)[C@@H](N)Cc1ccc(O)cc1)[C@@H](C)O)[C@@H](C)CC)C(=O)N[C@@H](C)C(=O)N[C@@H](CCSC)C(=O)N[C@@H](CC(=O)O)C(=O)N[C@@H](CCCCN)C(=O)N[C@H](C(=O)N[C@@H](Cc1c[nH]cn1)C(=O)N[C@@H](CCC(N)=O)C(=O)N[C@@H](CCC(N)=O)C(=O)N[C@@H](CC(=O)O)C(=O)N[C@@H](Cc1ccccc1)C(=O)N[C@H](C(=O)N[C@@H](CC(N)=O)C(=O)N[C@@H](Cc1c[nH]c2ccccc12)C(=O)N[C@@H](CC(C)C)C(=O)N[C@@H](CC(C)C)C(=O)N[C@@H](C)C(=O)N[C@@H](CCC(N)=O)C(=O)NCC(=O)N1CCC[C@H]1C(=O)N[C@@H](CO)C(=O)N[C@@H](CO)C(=O)NCC(=O)N[C@@H](C)C(=O)N1CCC[C@H]1C(=O)N1CCC[C@H]1C(=O)N1CCC[C@H]1C(=O)N[C@@H](CO)C(=O)N[C@@H](CCCCN)C(N)=O)C(C)C)[C@@H](C)CC | GIPR | β-arrestin recruitment, agonist |  | Emax | 103% |
| c1cncc([C@@H]2CCCN2)c1 | 5-hydroxytryptamine receptor 3A (HTR3A, Homo sapiens, UniProt P46098) | ligand displacement, radioligand | 50 µM | inhibition | -3.09% |
| CCCCCCCCCc1ccc(OCCOCCOCCOCCOCCOCCOCCOCCOCCO)cc1 | SLC22A11 | transporter uptake, inhibitor | 25 µM | inhibition | 79.9% |
| CC[C@H](C)[C@H](NC(=O)[C@H](CO)NC(=O)[C@H](Cc1ccc(O)cc1)NC(=O)[C@H](CC(=O)O)NC(=O)[C@H](CO)NC(=O)[C@@H](NC(=O)[C@H](Cc1ccccc1)NC(=O)[C@@H](NC(=O)CNC(=O)[C@H](CCC(=O)O)NC(=O)CCNC(=O)C1(c2ccc(Cl)cc2)CCOCC1)[C@@H](C)O)[C@@H](C)CC)C(=O)N[C@@H](C)C(=O)N[C@@H](CCSC)C(=O)N[C@@H](CC(=O)O)C(=O)N[C@@H](CCCCN)C(=O)N[C@H](C(=O)N[C@@H](Cc1c[nH]cn1)C(=O)N[C@@H](CCC(N)=O)C(=O)N[C@@H](CCC(N)=O)C(=O)N[C@@H](CC(=O)O)C(=O)N[C@@H](Cc1ccccc1)C(=O)N[C@H](C(=O)N[C@@H](CC(N)=O)C(=O)N[C@@H](Cc1c[nH]c2ccccc12)C(=O)N[C@@H](CC(C)C)C(=O)N[C@@H](CC(C)C)C(=O)N[C@@H](C)C(=O)N[C@@H](CCC(N)=O)C(=O)NCC(=O)N1CCC[C@H]1C(=O)N[C@@H](CO)C(=O)N[C@@H](CO)C(=O)NCC(=O)N[C@@H](C)C(=O)N1CCC[C@H]1C(=O)N1CCC[C@H]1C(=O)N1CCC[C@H]1C(=O)N[C@@H](CO)C(=O)N[C@@H](CCCCN)C(N)=O)C(C)C)[C@@H](C)CC | GIPR | β-arrestin recruitment, agonist |  | Emax | 14% |
